Measured values pooled from the literature.
Lines come from different studies, so protocols differ. In brackets after ≈: the same amount, converted by molar mass.

O=C(O)c1cn(C2CC2)c2cc(N3CCNCC3)c(F)cc2c1=O  MIC (Shigella sonnei; microbial growth; ATCC25931): 0.88 µM (≈ 0.292 µg/mL)
COc1ccc(Cc2[nH]/c(=N/C(=O)C34CC5CC(CC(C5)C3)C4)n(C)c2-c2ccc(OC(=O)c3ccc(C(F)(F)F)cc3)c(OC)c2)cc1  IC50 (Hepatitis B virus; viral replication, inhibitor; HePAD38): 5220 nM
Cc1c(C(N)=O)c(N)n(N)c(=O)c1C#N  inhibition zone (Saccharomyces cerevisiae; microbial growth, well diffusion; ATCC9763; 500 µg/mL): 11 mm
O=C(NC(=S)Nc1ccccn1)c1cccs1  IC50 (Leishmania tropica; parasite growth, resazurin; promastigote): 790 nM
CC(=O)N1CCN(c2ccc(OCC3COC(Cn4ccnc4)(c4ccc(Cl)cc4Cl)O3)cc2)CC1 (stereo not shown)  inhibition zone (Saccharomyces cerevisiae; microbial growth, well diffusion; ATCC9763; 500 µg/mL): 20 mm
O=C(NC(=S)Nc1nccs1)c1cccs1  IC50 (Leishmania tropica; parasite growth, resazurin; promastigote): 1530 nM
COc1ccc(Cc2[nH]/c(=N/C(=O)C34CC5CC(CC(C5)C3)C4)n(C)c2Cc2ccc(OC)c(OC)c2)cc1  IC50 (Hepatitis B virus; viral replication, inhibitor; HePAD38): 240 nM
N#Cc1c(-c2ccc(Cl)cc2Cl)c(C(N)=O)c(N)n(N)c1=O  inhibition zone (Saccharomyces cerevisiae; microbial growth, well diffusion; ATCC9763; 500 µg/mL): 10 mm
COc1ccc(Cc2[nH]/c(=N/C(=O)C34CC5CC(CC(C5)C3)C4)n(C)c2-c2ccc(OC(=O)C3CC3)c(OC)c2)cc1  IC50 (Hepatitis B virus; viral replication, inhibitor; HePAD38): 49300 nM
O=C(NC(=S)Nc1cccc(O)c1)c1ccco1  IC50 (Leishmania tropica; parasite growth, resazurin; promastigote): 680 nM
